Reference: ChEMBL document CHEMBL1138258, “Optimizing cell permeation of an antibiotic resistance inhibitor for improved efficacy” (J Med Chem, 2007)

Experiments:
Escherichia coli = assay: Antibacterial activity against Escherichia coli K12 JM109 overexpressing beta-lactamase; format: functional
How it was run: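 Broth microdilution in Mueller Hinton broth against E. coli K12 JM109 overexpressing AmpC from a heat-sensitive pOGO plasmid. Ampicillin MIC determined with and without boronic acids; final inoculum 5 × 10^5 CFU/mL; DMSO below 5%.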

[1] = Dissociation constant, pKa of the compound; format: physicochemical
How it was run: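 UV spectrophotometric determination on 10^-4 M aqueous solutions, by two methods. First, spectra were recorded at pH between 2 and 12 with ionic strength fixed at 0.01. Second, solutions at pH 2 (0.5 N HCl) were titrated with 0.5 N NaOH up to pH 12. pKa was derived with the Henderson-Hasselbalch equation and absorption-spectra extrapolation.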

Row | Structure (SMILES) | pKa [1] | MIC (Escherichia coli)
1 | O=CN(C=O)Cc1ccc2sc(B(O)O)cc2c1 | 6.39 | 92 µM
2 | O=CNCc1ccc2sc(B(O)O)cc2c1 | 6.6 | 
3 | O=[N+]([O-])c1cccc(NCc2ccc3sc(B(O)O)cc3c2)c1 | 6.39 | 78 µM
4 | CC(=O)c1ccc(NCc2ccc3sc(B(O)O)cc3c2)cc1 | 6.39 | 314 µM
5 | O=C(O)c1cccc(NCc2ccc3sc(B(O)O)cc3c2)c1 | 6.39 | 
6 | O=C(O)CNCc1ccc2sc(B(O)O)cc2c1 | 6.39 | 92 µM
7 | Nn1cn[n+](Cc2ccc3sc(B(O)O)cc3c2)c1 | 6.39 | 117 µM
8 | OB(O)c1cc2cc(CSc3ccccc3)ccc2s1 | 6.39 | 84 µM
9 | OB(O)c1cc2cc(COc3ccc(Cl)c(Cl)c3)ccc2s1 | 6.39 | 
10 | Cc1ccc2sc(B(O)O)cc2c1 | 6.39 | 117 µM
11 | OB(O)c1cc2ccccc2s1 | 6.39 | 359 µM
12 | OB(O)c1cc2cc(Cn3ccnc3)ccc2s1 | 6.39 | 94 µM
13 | OCc1ccc2sc(B(O)O)cc2c1 | 6.39 | 
14 | OB(O)c1cc2cc(CNc3ccc(Cl)c(Cl)c3)ccc2s1 | 6.39 | 147 µM
15 | OB(O)c1cc2cc(CBr)ccc2s1 | 6.39 | 
16 | CC1(C)S[C@@H]2[C@H](NC(=O)[C@H](N)c3ccccc3)C(=O)N2[C@H]1C(=O)O [AMPICILLIN] |  | 512 µg/mL

Second part, led by results:

Row | pKa [1] | Structure (SMILES) | MIC (Escherichia coli)
17 | 6.39 | OCCN(CCO)Cc1ccc2sc(B(O)O)cc2c1 | 
18 | 6.39 | OB(O)c1cc2cc(CNc3ccc(C(O)(C(F)(F)F)C(F)(F)F)cc3)ccc2s1 | 
19 | 6.39 | OB(O)c1cccc(NCc2ccc3sc(B(O)O)cc3c2)c1 | 
20 | 6.39 | OB(O)c1cc2cc(COCc3ccccc3)ccc2s1 | 
21 | 6.39 | OB(O)c1cc2cc(CNc3ccc(N4CCOCC4)cc3)ccc2s1 | 
22 | 6.39 | OB(O)c1cc2cc(COc3ccccc3)ccc2s1 | 
23 | 6.39 | COc1ccc(NCc2ccc3sc(B(O)O)cc3c2)cc1OC | 
24 | 6.39 | OB(O)c1cc2cc(CN3CCNCC3)ccc2s1 | 
